# Published values from different studies.
# Each line is one published result; the experiments were not run side by side.
Structure (SMILES),tested on,assay,system,setting,measurement,result
CCCCCCCCCCCC(=O)CP(=O)(O)O,Bacillus anthracis,microbial growth,STERNE34F2,,MIC,50 µg/mL
CCCCCCCCCC#CCCCCC(=O)O,Leishmania infantum,parasite growth,,promastigote,EC50,102 µM
CCCCCCCCCCCC(=O)NP(=O)(O)O,Bacillus anthracis,microbial growth,STERNE34F2,,MIC,> 200 µg/mL
COc1ccc2cc1Oc1cc(ccc1OC)CCC(N[C@@H]1CCCc3ccccc31)CCCC2 (stereo partly drawn),Streptococcus pyogenes,"microbial growth, broth dilution",ATCC700294,,MIC,> 100 µg/mL
CC(=O)C1=C(O)C(CC(C)C)NC1=O (stereo not drawn),Stenotrophomonas maltophilia,microbial growth,ATCC13637,,MIC,> 200 µg/mL
O=C1NN=C(N=Cc2ccccc2O)C1=NNn1c(-c2ccccc2)nc2ccccc2c1=O,Vibrio cholerae,"microbial growth, broth dilution",,24 h,MIC,55.4 µM
CCOC(=O)Nc1ccc(NCc2ccc(F)cc2)cc1N,,MES seizures,rat,intraperitoneal,ED50,4.01 mg/kg
COc1ccc(OS(=O)(=O)NC(=O)CCCCc2ccccc2)cc1,Bacillus anthracis,microbial growth,STERNE34F2,,MIC,200 µg/mL
CC(C)[C@H](N)C(=O)OCCCCCn1cnc2nc(NCc3ccc(Cl)c(Cl)c3)[nH]c(=O)c21,Bifidobacterium,"microbial growth, agar dilution",,48 h,MIC,32 µg/mL
OC[C@H]1O[C@@H](n2cnc3c(NC4CCCC4)ncnc32)[C@H](O)[C@@H]1O,,MES seizures,rat,intraperitoneal,ED50,6.7 mg/kg
C=CCCCCCCCCC(=O)C(F)(F)P(=O)(O)O,Bacillus anthracis,microbial growth,STERNE34F2,,MIC,> 200 µg/mL
CC1=NN(CNC(=O)c2ccccc2)C(=O)C1=NNn1c(-c2ccccc2)nc2ccccc2c1=O,Vibrio cholerae,"microbial growth, broth dilution",,24 h,MIC,51.9 µM
CCCCCCCCCCCCCCCC(=O)NS(=O)(=O)Oc1ccc(OC)cc1,Bacillus anthracis,microbial growth,STERNE34F2,,MIC,3.12 µg/mL
CC1=NN(CNc2ccccn2)C(=O)C1=NNn1c(-c2ccccc2)nc2ccccc2c1=O,Vibrio cholerae,"microbial growth, broth dilution",,24 h,MIC,55.2 µM
CC(C=CC(O)=C1C(=O)CNC1=O)=CC(C)C1OC2(C)OC(C(O)C=C2C)C1C (stereo not drawn),Bacillus anthracis,microbial growth,34F2,,MIC,25 µM
O=C1NN=C(N=Cc2ccccc2)C1=NNn1c(-c2ccccc2)nc2ccccc2c1=O,Vibrio cholerae,"microbial growth, broth dilution",,24 h,MIC,114 µM
CCCCCCCCCCCCCCCC(=O)CP(=O)(O)O,Bacillus anthracis,microbial growth,STERNE34F2,,MIC,1.56 µg/mL
O=C(O)c1cn(C2CC2)c2cc(N3CCNCC3)c(F)cc2c1=O,Bacillus anthracis,microbial growth,34F2,,MIC,0.781 µM
